The results in this text go back to ChEMBL document CHEMBL1144571, “ABP688, a novel selective and high affinity ligand for the labeling of mGlu5 receptors: identification, in vitro pharmacology, pharmacokinetic and biodistribution studies” (Bioorg Med Chem, 2007).

Each structure is given as a SMILES string. pIC50, pKd, pKi: −log10 of the molar value. Activity calls are given as the source filed them.

Data set [1] addresses Metabotropic glutamate receptor 1 (Homo sapiens) (UniProt Q13255). Description: Activity at human recombinant mGluR1 expressed in L(tk-) cells assessed as basal phosphoinositol level.
Data set [2] deals with T1, Metabotropic glutamate receptor 5 (Homo sapiens, UniProt P41594). Description: Displacement of [3H]ABP688 from human mGluR5 receptor expressed in L (tk-) cells. Type of data set: cell-based. Background: Displacement assays read how much labelled ligand stays bound in the presence of the test substance.
Data set [3] has as its target T2, Metabotropic glutamate receptor 5 (Rattus norvegicus, UniProt P31424). Description: Displacement of [3H]ABP688 from mGluR5 in rat brain membrane. Type of data set: cell membranes.
In data set [4] the target is T1, Metabotropic glutamate receptor 5. Kind of data set: Activity at human recombinant mGluR5 expressed in L(tk-) cells assessed as inhibition of glutamate-induced calcium release. The class given is functional, cell-based.
For data set [5] the target is unchanged. Kind of data set: Activity at human recombinant mGluR5 expressed in L(tk-) cells assessed as inhibition of quisqualate-induced phosphoinositol accumulation. Type of data set: functional, cell-based.
The target is the same in data set [6]. Kind of data set: Displacement of [3H]M-MPEP from human mGluR5 receptor expressed in L (tk-) cells. The class given is cell-based. The gist of the method:
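Membranes from L(tk-) cells expressing recombinant human mGluR5, incubated with 2 nM [3H]-M-MPEP over a range of competitor concentrations. Non-specific binding was taken with 1 µM unlabeled M-MPEP. Readout is percent specific binding.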

Data set [7] deals with Metabotropic glutamate receptor 1 (Homo sapiens) (UniProt Q13255). Kind of data set: Activity at human recombinant mGluR1 expressed in L(tk-) cells assessed as inhibition of quisqualate-induced phosphoinositol accumulation at 10 uM. The class given is functional, cell-based. The gist of the method: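 Inhibition of quisqualate (40 µM)-stimulated PI accumulation in hmGluR1-expressing cells cultured in glutamate-free DMEM (2 mM L-glutamine, proline, 10% dialyzed FCS, geneticin). Percent control ± SD, n = 3 independent determinations, each in triplicate.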

Data set [8] concerns Brain. Description: Drug level in Wistar rat brain at 4 ug/kg, iv after 5 mins. Type of data set: ADME, organism-based. The following applies: in vivo, 0.004 mg/kg. The gist of the method:
(§1)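 Male Wistar rats (220–250 g) given 4 µg/kg [3H]ABP688 in EtOH/5% glucose (1:99), 1 mL/kg, into the exposed femoral vein under light isoflurane. n = 3 per time point; plasma and tissues collected, total radioactivity by scintillation, parent by LC-radiodetection with unlabeled internal standard. Bi-exponential compartmental PK analysis.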

Data set [9] concerns Brain. Description: Drug uptake in Wistar rat brain at 4 µg/kg, iv. The settings on record: in vivo.
Data set [10] in a line: Metabolic stability assessed as intrinsic clearance in Sprague-Dawley rat liver microsomes. The class given is ADME, Microsome. The procedure, abridged:
(§2)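 Pooled liver microsomes (male Sprague-Dawley rat; mixed-gender Caucasian human), 0.2 mg protein/mL, incubated with [3H]ABP688 (0.92 µmol/L) for 40 min at 37 °C in 0.1 M sodium phosphate pH 7.4 containing 4 mM UDPGA, 1 mM β-NADPH and 5 mM MgCl2. Parent depletion tracked by on-line radio-HPLC; intrinsic clearance from parent kinetics.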
Background: Liver microsomes are vesicles of endoplasmic reticulum, rich in cytochrome P450 enzymes.

In data set [11] the test system is Plasma. Kind of data set: Drug distribution in rat plasma. Type of data set: ADME, cell-free. The procedure, abridged: (§3)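 Fresh heparinized rat or human blood spiked with [3H]ABP688 (5–500,000 pg/mL) at 37 °C. Plasma separated by centrifugation (1500g, 10 min, 37 °C), total radioactivity counted in plasma and blood, hematocrit measured (n = 3). Plasma fraction fP (%) = (Cp/Cb)·(1−H)·100.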

A short description of data set [12]: Volume of distribution in Wistar rat at 4 ug/kg, iv. Type of data set: ADME, organism-based. The settings on record: in vivo, 0.004 mg/kg, read-out: Vss. The gist of the method:
as §1

The nature of data set [13]: Protein binding in rat plasma as percentage unbound. The class given is ADME, cell-free. The gist of the method:
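Rat or human plasma spiked with [3H]ABP688 (50–500,000 pg/mL) and ultrafiltered at 37 °C through a 30 kDa cut-off device. Radioactivity in ultrafiltrate (Cu) and in sample before filtration (Cp) counted by liquid scintillation; fu (%) = Cu/Cp·100.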

The subject of data set [14] is Plasma. Kind of data set: Drug distribution in human plasma. The class given is ADME, cell-free. The procedure, abridged: as §3
A short description of data set [15]: Metabolic stability assessed as intrinsic clearance in human liver microsomes. The class given is ADME, Microsome. The procedure, abridged: as §2
Data set [16] can be described thus: Ratio of drug levels in brain to plasma in Wistar rat at 4 ug/kg, iv. The class given is ADME, organism-based. The following applies: brain and plasma, 0.004 mg/kg. The gist of the method: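 Male Wistar rats (220–250 g) given 4 µg/kg [³H]ABP688 iv into the surgically exposed femoral vein under slight isoflurane anaesthesia, in EtOH/glucose 5% (1:99 v/v) at 1 mL/kg. Groups of n = 3 per sampling time over about 2.5 h. Plasma and brain were taken. Total radioactivity was read by liquid scintillation, and parent compound by LC-RID with unlabelled internal standard. Values are means ± SD.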

A further data set relates to Rattus norvegicus. Description: Drug uptake in Wistar rat at 4 ug/kg, iv. Type of data set: ADME, organism-based. The settings on record: in vivo, 0.004 mg/kg. The procedure, abridged: as §1
Data set [17] addresses T2, Metabotropic glutamate receptor 5. Kind of data set: Binding affinity at mGluR5 in rat brain membrane. Type of data set: cell membranes. The gist of the method: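 Rat whole-brain membranes in Na-HEPES buffer (110 mM NaCl, 1.2 mM MgCl2, 5 mM KCl, 2.5 mM CaCl2), pH 8.0. Competition against fixed 1.5 nM [3H]ABP688, equilibrated 60 min at 37 °C, then filtered on glass-fibre and counted by liquid scintillation, in triplicate. Ki derived by Cheng–Prusoff from non-linear curve fits.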

T2 sequence (P31424 whole entry): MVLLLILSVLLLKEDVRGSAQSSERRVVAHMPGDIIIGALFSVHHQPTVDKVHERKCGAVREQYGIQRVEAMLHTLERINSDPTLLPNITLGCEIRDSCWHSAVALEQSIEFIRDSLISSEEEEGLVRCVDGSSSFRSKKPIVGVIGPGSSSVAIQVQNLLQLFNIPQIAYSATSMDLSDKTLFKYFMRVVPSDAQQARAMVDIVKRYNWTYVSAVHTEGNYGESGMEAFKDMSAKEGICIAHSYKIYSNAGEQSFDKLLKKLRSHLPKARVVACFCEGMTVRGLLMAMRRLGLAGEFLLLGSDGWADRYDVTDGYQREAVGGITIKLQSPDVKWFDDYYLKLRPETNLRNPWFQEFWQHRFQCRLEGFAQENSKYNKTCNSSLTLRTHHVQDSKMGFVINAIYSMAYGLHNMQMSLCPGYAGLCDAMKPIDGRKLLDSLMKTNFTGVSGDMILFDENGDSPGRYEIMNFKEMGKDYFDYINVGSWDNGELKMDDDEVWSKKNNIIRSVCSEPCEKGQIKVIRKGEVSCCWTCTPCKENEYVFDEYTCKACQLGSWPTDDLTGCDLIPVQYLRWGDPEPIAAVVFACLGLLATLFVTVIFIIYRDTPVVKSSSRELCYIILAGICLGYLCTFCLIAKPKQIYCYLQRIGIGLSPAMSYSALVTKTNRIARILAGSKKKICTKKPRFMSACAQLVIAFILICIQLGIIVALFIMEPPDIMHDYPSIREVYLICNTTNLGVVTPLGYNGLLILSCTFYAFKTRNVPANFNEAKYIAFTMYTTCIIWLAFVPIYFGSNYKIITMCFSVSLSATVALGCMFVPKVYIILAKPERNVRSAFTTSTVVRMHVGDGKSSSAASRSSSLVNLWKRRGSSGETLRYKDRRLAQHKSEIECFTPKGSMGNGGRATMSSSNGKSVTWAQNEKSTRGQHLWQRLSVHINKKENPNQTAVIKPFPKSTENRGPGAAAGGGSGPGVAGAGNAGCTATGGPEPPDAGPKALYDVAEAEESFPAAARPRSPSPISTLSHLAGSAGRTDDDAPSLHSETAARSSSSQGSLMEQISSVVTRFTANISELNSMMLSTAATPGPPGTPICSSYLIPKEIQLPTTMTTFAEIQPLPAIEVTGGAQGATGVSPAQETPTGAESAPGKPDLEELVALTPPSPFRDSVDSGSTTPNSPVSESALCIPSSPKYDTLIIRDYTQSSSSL
T1 sequence (P41594 whole entry): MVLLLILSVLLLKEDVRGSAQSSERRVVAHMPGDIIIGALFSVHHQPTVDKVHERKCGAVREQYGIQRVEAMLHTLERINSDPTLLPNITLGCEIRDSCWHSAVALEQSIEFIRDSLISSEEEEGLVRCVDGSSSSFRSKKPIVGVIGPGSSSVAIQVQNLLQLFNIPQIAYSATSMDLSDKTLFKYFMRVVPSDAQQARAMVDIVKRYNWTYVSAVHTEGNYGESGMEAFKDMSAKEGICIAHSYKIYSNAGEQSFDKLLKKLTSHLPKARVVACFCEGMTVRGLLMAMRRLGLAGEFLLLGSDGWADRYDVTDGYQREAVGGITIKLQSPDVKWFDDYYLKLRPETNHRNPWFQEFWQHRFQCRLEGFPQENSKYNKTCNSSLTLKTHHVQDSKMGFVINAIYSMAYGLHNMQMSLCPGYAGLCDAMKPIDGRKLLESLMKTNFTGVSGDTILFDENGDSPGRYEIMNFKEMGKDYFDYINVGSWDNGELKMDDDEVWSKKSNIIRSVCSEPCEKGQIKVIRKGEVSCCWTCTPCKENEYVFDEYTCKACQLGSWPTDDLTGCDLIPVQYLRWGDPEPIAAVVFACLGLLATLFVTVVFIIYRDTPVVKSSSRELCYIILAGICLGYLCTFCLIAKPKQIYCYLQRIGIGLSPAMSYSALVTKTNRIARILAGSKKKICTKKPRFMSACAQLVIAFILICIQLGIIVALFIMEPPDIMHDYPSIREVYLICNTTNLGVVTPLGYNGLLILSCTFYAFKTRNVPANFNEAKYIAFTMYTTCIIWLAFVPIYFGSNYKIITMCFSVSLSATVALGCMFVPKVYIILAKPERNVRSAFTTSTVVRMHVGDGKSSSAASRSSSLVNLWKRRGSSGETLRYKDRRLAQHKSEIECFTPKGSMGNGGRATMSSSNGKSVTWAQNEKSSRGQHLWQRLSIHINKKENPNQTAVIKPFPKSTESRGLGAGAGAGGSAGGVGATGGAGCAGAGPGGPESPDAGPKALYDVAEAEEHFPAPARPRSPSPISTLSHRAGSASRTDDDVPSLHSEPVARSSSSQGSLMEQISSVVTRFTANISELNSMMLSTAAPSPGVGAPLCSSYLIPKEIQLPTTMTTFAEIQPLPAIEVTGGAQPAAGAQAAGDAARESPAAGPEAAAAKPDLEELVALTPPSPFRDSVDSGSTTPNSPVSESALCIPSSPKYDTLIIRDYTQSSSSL
Chain of Metabotropic glutamate receptor 1 (Homo sapiens) (Q13255 19-1194 limits assumed): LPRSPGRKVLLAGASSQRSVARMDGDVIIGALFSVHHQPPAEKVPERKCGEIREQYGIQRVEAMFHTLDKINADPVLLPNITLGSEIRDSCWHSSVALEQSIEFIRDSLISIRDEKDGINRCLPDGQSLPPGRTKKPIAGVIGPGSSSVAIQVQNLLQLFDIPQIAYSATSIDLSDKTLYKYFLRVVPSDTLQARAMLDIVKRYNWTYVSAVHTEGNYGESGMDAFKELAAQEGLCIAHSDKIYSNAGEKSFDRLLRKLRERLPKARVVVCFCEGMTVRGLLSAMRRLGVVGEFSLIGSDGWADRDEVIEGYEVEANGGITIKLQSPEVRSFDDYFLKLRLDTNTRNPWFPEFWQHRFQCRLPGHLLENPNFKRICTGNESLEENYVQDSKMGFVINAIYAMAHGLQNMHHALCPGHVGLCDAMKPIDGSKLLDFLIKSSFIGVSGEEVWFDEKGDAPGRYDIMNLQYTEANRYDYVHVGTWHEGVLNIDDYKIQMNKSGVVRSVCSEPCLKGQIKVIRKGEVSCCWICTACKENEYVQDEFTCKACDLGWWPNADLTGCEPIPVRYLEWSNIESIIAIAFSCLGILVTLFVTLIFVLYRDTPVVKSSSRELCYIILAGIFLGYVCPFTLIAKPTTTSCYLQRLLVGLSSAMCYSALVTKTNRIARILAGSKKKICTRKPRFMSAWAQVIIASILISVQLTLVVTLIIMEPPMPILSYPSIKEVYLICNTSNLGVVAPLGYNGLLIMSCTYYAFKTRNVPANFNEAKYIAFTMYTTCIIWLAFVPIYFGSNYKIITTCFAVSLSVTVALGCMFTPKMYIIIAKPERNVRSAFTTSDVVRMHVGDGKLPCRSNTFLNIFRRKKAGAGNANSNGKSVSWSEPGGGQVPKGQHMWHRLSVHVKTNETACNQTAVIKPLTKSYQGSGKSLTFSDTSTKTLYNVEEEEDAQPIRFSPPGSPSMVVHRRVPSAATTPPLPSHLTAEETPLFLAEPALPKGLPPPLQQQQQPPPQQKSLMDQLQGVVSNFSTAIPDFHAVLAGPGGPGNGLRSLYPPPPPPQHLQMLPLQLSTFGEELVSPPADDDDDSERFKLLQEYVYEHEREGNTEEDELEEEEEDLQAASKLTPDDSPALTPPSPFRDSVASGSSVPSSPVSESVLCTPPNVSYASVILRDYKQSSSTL

For `CO/N=C1/C=C(C#Cc2cccc(C)n2)CCC1`, the outcome in data set [1] and in data set [7] was inactive. Also, the pKi is 8.77 in data set [2], 8.74 in data set [3] and 8.46 in data set [6]. Further, the pIC50 in [4] is 8.64; in data set [5] it was 8.62; in data set [6], 8.15.
`CCOC(=O)[C@]12CC1/C(=N\O)c1ccccc1O2` (some centres not stated) [CPCCOET]: the results for the pKi in data set [2] and in data set [3] were less than 4.00 and less than 5.00, respectively.
Regarding `COc1cccc(C#Cc2cccc(C)n2)c1` [M-MPEP], in data set [3], the pKi is 7.96.
Turning to `[3H]C([3H])([3H])O/N=C1/C=C(C#Cc2cccc(C)n2)CCC1`, the Activity with Brain [8] is 21 pmol/g; with Plasma [11], 76%; in the data set on Plasma [14], 92%. Further, the values for the Drug uptake in the data set on Brain [9] and in the data set with Rattus norvegicus were 0.8 %ID and 21 %ID, respectively. Moreover, the intrinsic clearance (microsomal CLint) in data set [10] and in data set [15] was 150 µL/min/mg throughout. Further, the Vd in data set [12] came out at 11 L/kg. In [13], this compound gave a fraction unbound of 0.068. For the same compound, the partition ratio (Kp) in data set [16] is 20. Also, the pKd in data set [17] is 8.64.

The term pKi denotes the negative decadic logarithm of the Ki, by convention in mol/L. As a reminder, the pIC50 is −log10 of the IC50, conventionally taken in molar units. Usually microsomal CLint stands for the rate of metabolic loss divided by the concentration. What is called fraction unbound is the share of the substance not bound to proteins or other matrix. Read a low fraction unbound as extensive binding. One may read the Kp as tissue or fluid exposure divided by exposure in the circulation. Usually pKd stands for −log10 of the Kd, conventionally taken in molar units. A high value points to a small Kd.
